Assay [1] relates to LoVo. As to the kind of experiment: In vitro inhibition of LoVo (human colon cancer) cell growth. It counts as functional, cell-based. An outline of the steps:
(§1)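 Human cancer lines from ATCC, grown at 37 °C in sealed dishes in Eagle's MEM with 5% FCS. Cells were seeded at 40000 cells/mL and plated for 24 h before drug exposure. Six concentrations from 10^-5 to 10^-10 M were tested. Growth was read by MTT reduction to formazan at 570 nm (reference 630 nm), in sextuplicate. IC50 is the concentration giving 50% growth reduction versus control.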

Assay [2] has as its system A-427. As to the kind of experiment: In vitro inhibition of A-427 (human lung cancer) cell growth. It counts as functional, cell-based. The gist of the method: as §1
The test system of assay [3] is MCF7. Briefly: In vitro inhibition of MCF-7 (human breast cancer) cell growth. It counts as functional, cell-based. The gist of the method:
as §1

Assay [4] has as its system T47D. Briefly: In vitro inhibition of T-47D (human breast cancer) cell growth. Type of assay: functional, cell-based. An outline of the steps: as §1
The subject of assay [5] is PC-3. As to the kind of experiment: In vitro inhibition of PC-3 (human prostate cancer) cell growth. It counts as functional, cell-based. An outline of the steps:
as §1

Assay [6] relates to HCT-15. As to the kind of experiment: In vitro inhibition of HCT-15 (human colon cancer) cell growth. Type of assay: functional, cell-based. An outline of the steps: as §1
A short description of assay [7]: In vitro inhibition of T24 (human bladder cancer) cell growth. Type of assay: functional, cell-based. As to conditions: T-24. The gist of the method: as §1
The test system of assay [8] is J82. As to the kind of experiment: In vitro inhibition of J82 (human bladder cancer) cell growth. Type of assay: functional, cell-based. The gist of the method: as §1
Assay [9] relates to SW1088 (human). Briefly: In vitro inhibition of SW1088 (human astrocytoma) cell growth.
Assay [10] relates to A549. As to the kind of experiment: In vitro inhibition of A549 (human lung cancer) cell growth. Type of assay: functional, cell-based. The gist of the method: as §1
In assay [11] the test system is U-87 MG. As to the kind of experiment: In vitro inhibition of U-87 MG (human glioblastoma) cell growth. It counts as functional, cell-based, U-87MG ATCC. The gist of the method:
as §1

Assay [12] concerns U373 MG. As to the kind of experiment: In vitro inhibition of U-373 MG (human glioblastoma) cell growth. It counts as functional, cell-based, U-373MG ATCC. The gist of the method:
as §1

For `Nc1ccnc2c1C(=O)c1c(-c3ccccc3NC(=O)C(F)(F)F)ccnc1C2=O`, the IC50 (as a rule, the midpoint of a concentration-inhibition curve) in [1] amounted to 700 nM; in assay [2] it was 500 nM; in [3], 800 nM; in [4], 1200 nM; in [5], 600 nM; in assay [6], 600 nM. Besides, the IC50 in assay [7] was 700 nM; in [8] it was 2700 nM; in [9], 800 nM; in [10], 600 nM; in assay [11], 300 nM; in [12] it was 900 nM.
On to `O=C1c2ncccc2C(=O)c2c(-c3ccccc3NC(=O)C(F)(F)F)ccnc21`, for which the IC50 in assay [1] was 7 nM; in assay [2], 30 nM; in [3], 6 nM; in [4] it was 50 nM; in assay [5], 60 nM; in assay [6], 8 nM. Further, the IC50 in assay [7] worked out at 200 nM; in assay [8] it was 60 nM; in [9], 60 nM; in assay [10], 6 nM; in [11], 0.9 nM; in [12] it was 5 nM.
As to `O=C1c2ncccc2-c2nc3ccccc3c3ccnc1c23`, the IC50 in assay [1] is 20 nM; in [2], 0.8 nM; in assay [3], 0.9 nM; in assay [4], 10 nM; in assay [5], 40 nM; in [6], 5 nM. Besides, the IC50 in [7] is under 0.1 nM; in [8], 7 nM; in assay [9], 60 nM; in assay [10], 20 nM; in assay [11], under 0.1 nM; in assay [12], 0.7 nM.
As for `Nc1ccnc2c1C(=O)c1c(-c3ccccc3[N+](=O)[O-])ccnc1C2=O`, the IC50 in assay [1] was determined as 5700 nM; in assay [2], 5500 nM; in assay [3], 3100 nM; in assay [4] it was 5500 nM; in [5], 5100 nM; in [6] it was 500 nM. The IC50 in assay [7] came out at 3600 nM; in [8], 3000 nM; in [9], 4800 nM; in assay [10] it was 600 nM; in assay [11] it was 2700 nM; in assay [12], 3100 nM.
Regarding `O=C1c2nccc(O)c2-c2nc3ccccc3c3ccnc1c23` [MERIDINE], the IC50 in assay [1] was 70 nM; in assay [2], 200 nM; in [3] it was 90 nM; in assay [4] it was 70 nM; in [5] it was 500 nM; in [6], 200 nM. Moreover, the IC50 was determined as 50 nM in assay [7]; 8200 nM in [8]; 2000 nM in assay [9]; 80 nM in assay [10]; 100 nM in assay [11]; 100 nM in assay [12].
On to `O=C1c2nccc(-c3ccccc3NC(=O)C(F)(F)F)c2C(=O)c2c([N+](=O)[O-])ccnc21`, for which the IC50 amounted to 900 nM in assay [1]; 4500 nM in [2]; 700 nM in assay [3]; 4300 nM in [4]; 600 nM in assay [5]; 600 nM in [6]. The IC50 in [7] is 5400 nM; in assay [8], 3900 nM; in [9] it was 6000 nM; in assay [10] it was 900 nM; in [11], 4700 nM; in assay [12] it was 900 nM.
In the case of `O=C1c2nccc(O)c2C(=O)c2c(-c3ccccc3[N+](=O)[O-])ccnc21`, the IC50 in [1] was found to be 2900 nM; in assay [2], 1200 nM; in assay [3], 3900 nM; in assay [4], 4500 nM; in assay [5] it was 7300 nM; in assay [6], 3500 nM. Moreover, the IC50 came to 2300 nM in assay [7]; 5300 nM in assay [8]; 2900 nM in assay [9]; 2300 nM in assay [10]; 800 nM in assay [11]; 4000 nM in assay [12].

Values taken from ChEMBL document CHEMBL1134779, “Synthesis and characterization of the antitumor activities of analogues of meridine, a marine pyridoacridine alkaloid” (J Med Chem, 2001).
